Test results reported in ChEMBL document CHEMBL4321816, “Identification of 2,6-Disubstituted 3H-Imidazo[4,5-b]pyridines as Therapeutic Agents for Dysferlinopathies through Phenotypic Screening on Patient-Derived Induced Pluripotent Stem Cells” (J Med Chem, 2019).
≈ marks a conversion by molar mass, not a printed value. Calls of active or inactive are those of the source. No cut-off for these calls is given here.

Experiments:
[1] = (§1) Anti-dysferlinopathy activity in human dermal myocytes derived from dysferlinopathy patient dermal fibroblast iPSC harboring dysferlin c.2997 G > T (p. W999C)/c.1958G deletion mutant assessed as increase in dysferlin expression incubated for 24 hrs by immunostaining assay; type: functional
Procedure, shortened: (§2)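 iPSCs from a dysferlinopathy patient's dermal fibroblasts carrying a stably transfected Tet-MyoD1 vector. Differentiated to myocytes by doxycycline (1 µg/mL) MyoD induction, then treated on day 7 for 24 h at 0.003–10 µM (0.1% DMSO final). Fixed, immunostained for dysferlin and MHC, and imaged. Read-out: 488 nm intensity in the dysferlin/MHC double-positive area. EC150 is the concentration giving 50% increase over median DMSO wells, from a 4-parameter logistic fit.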

Sus scrofa = organism: Sus scrofa; test: Competitive inhibition of porcine tubulin alpha/beta at 10 to 100 uM preincubated 30 mins followed by addition of N-(2-(3-(But-3-yn-1-yl)-3H-diazirin-3-yl)ethyl)-5-(2-(phenoxymethyl)-3H-imidazo[4,5-b]pyridin-6-yl)thiophene-3-carboxamide and measured after 15 mins by SDS-PAGE based fluorescence assay
Procedure, shortened: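 Porcine brain tubulin at 25 µg/mL in HEPES isotonic buffer (pH 7.4) pre-incubated 30 min at room temperature with DMSO or compound (1–10 mM DMSO stocks). […] Labeled tubulin was tagged with TAMRA-azide by click reaction, run on SDS-PAGE and scanned for fluorescence, with Coomassie staining for total tubulin.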

[2] = Aqueous solubility in pH 6.8 by HPLC analysis; type: physicochemical; conditions: buffer
Procedure, shortened: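 Compound added from DMSO solution to aqueous buffer at pH 6.8 and incubated. Precipitate removed by filtration. Dissolved compound in the filtrate quantified by plate reader or HPLC.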

[3] = Permeability of compound in pH 7.4 in PRISMA HT buffer at 10 umol/L incubated for 3 hrs by LC/MS/MS based PAMPA assay; type: ADME; conditions: read-out: permeability
Procedure, shortened: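 PAMPA: donor wells held PRISMA HT buffer (pH 7.4) with 10 µmol/L compound, and the acceptor filter was coated with GIT-0 lipid over sink buffer. Incubated 3 h at room temperature, then compound in donor and acceptor wells measured by LC/MS/MS.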

Homo sapiens = organism: Homo sapiens; test: as §1; type: functional; procedure, shortened: as §2
HepG2 = test: Cytotoxicity against human HepG2 cells assessed as reduction in cell viability after 24 hrs by Cell Titer Glo assay; type: cell-based; conditions: HepG2, 24 h
Procedure, shortened: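 HepG2 cells in DMEM high glucose with 10% FBS were seeded at 5000 cells/well and grown ~24 h. Compounds were then added for 24 h at 37 °C/5% CO2, and viability read by CellTiter-Glo luminescence. Controls were DMSO wells and medium-only wells. IC50 was taken from a sigmoidal fit of % inhibition.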

## Clc1ccc(CCc2nc3cc(-c4ccco4)cnc3[nH]2)cc1
[1]
  EC150: 4.3 µM

## CNC(=O)c1ccsc1-c1cnc2[nH]c(COc3ccccc3)nc2c1
[1]
  EC150: >10 µM

## COC(=O)Nc1nc2cc(C(=O)c3cccs3)ccc2[nH]1 [NOCODAZOLE]
Sus scrofa
  inhibition: Active
[1]
  EC150: 1 µM

## Cc1nc2[nH]c(CCc3ccc(F)cc3)nc2cc1-c1cccs1
[1]
  EC150: >10 µM

## COCCOCCNC(=O)c1csc(-c2cnc3[nH]c(COc4ccccc4)nc3c2)c1
[1]
  EC150: 0.4 µM

## c1ccc(CCc2nc3cc(-c4ccco4)cnc3[nH]2)cc1
[2]
  solubility: 6.4 µg/mL (≈ 22.1 µM)
[3]
  Papp at 3 h, 10 µM: 33.2 ×10⁻⁶ cm/s
Homo sapiens
  Activity: Dose-dependent effect
[1]
  EC150: 5.9 µM
HepG2
  IC50: > 100 µM

## c1ccc(OCc2nc3cc(-c4cccs4)cnc3[nH]2)cc1
Sus scrofa
  inhibition: Active
[1]
  EC150: 0.039 µM

## FC(F)(F)c1ccc(CCc2nc3cc(-c4ccco4)cnc3[nH]2)cc1
[1]
  EC150: >10 µM

## Fc1ccc(CCc2nc3cc(-c4ccccc4)cnc3[nH]2)cc1
[1]
  EC150: 1.3 µM

## Fc1ccc(CCc2nc3ncc(-c4cccs4)cc3o2)cc1
[1]
  EC150: >10 µM

## Cc1ccc(-c2cnc3[nH]c(CCc4ccc(F)cc4)nc3c2)s1
[1]
  EC150: 6.3 µM

## Fc1ccc(OCc2nc3cc(-c4cccs4)cnc3[nH]2)cc1
[1]
  EC150: 0.067 µM

## c1ccc(-c2nc3cc(-c4ccco4)cnc3[nH]2)cc1
[1]
  EC150: >10 µM

## CC[C@]1(O)C[C@@H]2CN(CCc3c([nH]c4ccccc34)[C@@](C(=O)OC)(c3cc4c(cc3OC)N(C)[C@H]3[C@@](O)(C(=O)OC)[C@H](OC(C)=O)[C@]5(CC)C=CCN6CC[C@]43[C@@H]65)C2)C1 [VINBLASTINE]
Sus scrofa
  inhibition: inactive
[1]
  EC150: 0.074 µM

## Fc1ccc(CCc2nc3cc(-c4cccs4)ccc3[nH]2)cc1
[1]
  EC150: >10 µM

## Clc1cccc(CCc2nc3cc(-c4ccco4)cnc3[nH]2)c1
[1]
  EC150: >10 µM

## Cc1csc(-c2cnc3[nH]c(CCc4ccc(F)cc4)nc3c2)c1
[1]
  EC150: 1.9 µM

## COc1cc2c(c(OC)c1OC)-c1ccc(OC)c(=O)cc1[C@@H](NC(C)=O)CC2
Sus scrofa
  inhibition: Active

## N#Cc1ccc(CCc2nc3cc(-c4ccco4)cnc3[nH]2)cc1
[1]
  EC150: >10 µM

## Clc1ccccc1CCc1nc2cc(-c3ccco3)cnc2[nH]1
[1]
  EC150: >10 µM

## Fc1ccc(CCc2nc3cc(-c4cccs4)cnc3[nH]2)cc1
[1]
  EC150: 0.15 µM

## C#CCCC1(CCNC(=O)c2csc(-c3cnc4[nH]c(COc5ccccc5)nc4c3)c2)N=N1
[1]
  EC150: 0.37 µM

## COc1ccc(CCc2nc3cc(-c4ccco4)cnc3[nH]2)cc1
[1]
  EC150: >10 µM

## Fc1ccc(CCc2nc3cc(-c4cccs4)cnc3o2)cc1
[1]
  EC150: >10 µM

## CC(C)c1ccsc1-c1cnc2[nH]c(COc3ccccc3)nc2c1
[1]
  EC150: 0.012 µM

## Cc1c(-c2cccs2)cnc2[nH]c(CCc3ccc(F)cc3)nc12
[1]
  EC150: 0.37 µM

## CNC(=O)c1csc(-c2cnc3[nH]c(COc4ccccc4)nc3c2)c1
[1]
  EC150: 0.11 µM

## Fc1ccc(CCc2nc3cc(-c4ccco4)cnc3[nH]2)cc1
[1]
  EC150: 1 µM

## c1ccc(Cc2nc3cc(-c4ccco4)cnc3[nH]2)cc1
[1]
  EC150: >10 µM

## CC(=O)O[C@H]1C(=O)[C@@]2(C)[C@H]([C@H](OC(=O)c3ccccc3)[C@]3(O)C[C@H](OC(=O)[C@H](O)[C@@H](NC(=O)c4ccccc4)c4ccccc4)C(C)=C1C3(C)C)[C@]1(OC(C)=O)CO[C@@H]1C[C@@H]2O
Sus scrofa
  inhibition: inactive

## Cc1ccc(CCc2nc3cc(-c4ccco4)cnc3[nH]2)cc1
[1]
  EC150: >10 µM

## Cc1ccsc1-c1cnc2[nH]c(CCc3ccc(F)cc3)nc2c1
[1]
  EC150: 0.11 µM
